TDP2 absorb: TDP2 (human) inhibition, absorbance primary screen. O95551. AID 720702. recombinant TDP2, T5PNP hydrolysis, p-nitrophenol absorbance 415 nm. inhibition, % at 12.8 µM. 370,000 tested, 0.34% active;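 active = inhibition above the mean of all tested compounds plus 3 SD, set per campaign, cut at about 25% in these data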
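Test system: human TDP2 enzyme; Input: 120 nM TDP2 per well; Buffer or medium: Mg2+-containing Tris-HCl buffer, pH 7.5; Reagent: 5 mM T5PNP; Dosing: 12.8 µM single point, 1% DMSO; Incubation: reaction 2 h, 37 °C; Detection: p-Nitrophenol epi absorbance; Read-out: % inhibition relative to enzyme-containing and enzyme-free wells; Replicates: single well per compound.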
GSTO1 inh: blocks human GSTO1 in RBBP9 counter-screen. AID 1974. P78417. recombinant GSTO1, activity-based probe fluorescence polarization. inhibition, % at 5.96 µM. 300,000 tested, 1.1% active;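 active = inhibition above the campaign mean inhibition plus 3 SD, cut at about 35% in these data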
Fh CTSL1 inh: cathepsin L1 inhibition, PFM18AAP counter-screen | recombinant F. hepatica cathepsin L1, Z-Leu-Arg-MCA fluorescence | inhibition, % at 5.96 µM | 300,000 tested, 0.49% active | AID 1906;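 active = inhibition above the mean of all tested compounds plus 3 SD, set per screening campaign, cut at about 17% in these data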
PAD4 inh: blocks human protein arginine deiminase 4 | recombinant PAD4, RCA probe fluorescence polarization | inhibition, % at 6.36 µM | 330,000 tested, 0.41% active | AID 485272;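 active = percent inhibition above a cutoff equal to the mean of all tested compounds plus 3 SD, cut at about 15% in these data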
Target sequence (Q9UM07 whole entry, looked up): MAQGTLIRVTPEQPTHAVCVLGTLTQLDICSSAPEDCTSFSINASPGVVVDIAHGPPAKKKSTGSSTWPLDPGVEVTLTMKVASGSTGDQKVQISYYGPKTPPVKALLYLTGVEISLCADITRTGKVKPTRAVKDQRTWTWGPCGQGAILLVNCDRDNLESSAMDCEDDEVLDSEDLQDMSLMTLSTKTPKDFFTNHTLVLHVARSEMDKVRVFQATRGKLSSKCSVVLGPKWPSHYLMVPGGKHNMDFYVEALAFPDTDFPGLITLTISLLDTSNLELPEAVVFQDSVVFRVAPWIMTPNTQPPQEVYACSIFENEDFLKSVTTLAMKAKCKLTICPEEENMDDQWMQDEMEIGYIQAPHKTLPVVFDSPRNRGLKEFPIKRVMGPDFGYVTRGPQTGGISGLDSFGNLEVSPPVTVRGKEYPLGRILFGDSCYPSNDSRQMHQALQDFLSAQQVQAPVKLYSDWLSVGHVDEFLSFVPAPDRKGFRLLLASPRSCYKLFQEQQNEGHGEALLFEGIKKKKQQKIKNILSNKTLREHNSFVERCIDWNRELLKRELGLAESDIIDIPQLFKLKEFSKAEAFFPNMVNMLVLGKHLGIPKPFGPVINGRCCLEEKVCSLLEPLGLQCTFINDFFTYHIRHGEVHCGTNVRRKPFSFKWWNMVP
PRMT1 inh: blocks human protein arginine methyltransferase 1; Q99873; recombinant PRMT1, activity-based probe fluorescence polarization; inhibition, % at 2.79 µM; 370,000 tested, 1.3% active; AID 652257;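 active = inhibition above about 21% made by adding two undisclosed values, limit read from the data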
PAD4 confirm: confirmation of human PAD4 inhibitors; shares compounds with PAD4 inh; recombinant PAD4, RCA probe fluorescence polarization; inhibition, % at 6.36 µM; 1,200 tested, 28% active; AID 488796;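 active = mean inhibition across replicates above the hit cutoff set by the earlier primary screen, cut at about 15% in these data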;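 note: inhibitors block active-site labeling by the probe so polarization falls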
Large screens that a line does not name were inactive (follow-up assays come after a bar, where shown). The list is not random: actives were taken first. Their share in the collection is about 2.5%.

CCOc1ccc(N2C(=O)CC(Sc3ccccc3C(=O)O)C2=O)c([N+](=O)[O-])c1 (stereo unspecified)	PAD4 inh 26.2, PRMT1 inh 68.2 | PAD4 confirm inactive
COc1ccc(OCC(=O)Nc2cccc3ncccc23)cc1	none
CCC1C(=O)N=C(SCC(=O)Nc2ccccc2)NC1=O (stereo unspecified)	none
OCCNC(=S)Nc1ccc2nsnc2c1	GSTO1 inh 85, Fh CTSL1 inh 112, PAD4 inh 28 | PAD4 confirm inactive
Cc1nnc(SCC(=O)c2ccc(Cl)cc2)n(N)c1=O	PAD4 inh 25.8, PRMT1 inh 37.3 | PAD4 confirm inactive
O=C(O)CSc1ncnc2scc(-c3ccccc3)c12	none
Cc1cc(C)c(S(=O)(=O)Nc2ccc(Cl)cn2)c(C)c1	PAD4 inh 21.4 | PAD4 confirm inactive
COc1ccc(OC)c(N/C(C)=C/C(=O)c2ccncc2)c1	PAD4 inh 23.2 | PAD4 confirm inactive
O=C1C=C(Nc2ccc(F)cc2)c2ccccc2C1=O	PAD4 inh 40.2 (no result: GSTO1 inh, Fh CTSL1 inh) | PAD4 confirm 38.5
Cc1ccc(/C(=N/Nc2nc3ccccc3s2)C2=C(O)c3ccccc3C2=O)cc1	PAD4 inh 42.1 | PAD4 confirm 16.6
CS(=O)(=O)N1N=C(c2cccs2)CC1c1ccccc1 (stereo unspecified)	PAD4 inh 30.4 | PAD4 confirm inactive
CN(C)CCCNc1cc(O)c2ncccc2c1	PAD4 inh 15.7 (no result: GSTO1 inh, Fh CTSL1 inh) | PAD4 confirm inactive
CCSc1nnnn1-c1ccccc1	none
COC(=O)[C@]12C[C@H](CC(=O)N3CCCCC3)C(=O)N(CCc3ccc(OC)c(OC)c3)C1=C[C@H](COCc1ccccc1)O[C@@H]2C	none (no result: GSTO1 inh, Fh CTSL1 inh, PAD4 inh)
CC1COC(c2cccn2Cc2ccccc2Cl)=N1 (stereo unspecified)	PAD4 inh 45 | PAD4 confirm inactive
CCOc1ccc(OCCC(=O)OCC(=O)Nc2ccc3c(c2)OCO3)cc1	none
O=C(Nc1ccc(Cl)cc1)N1CCN(Cc2nc3ccccc3c(=O)[nH]2)CC1	none (no result: GSTO1 inh, Fh CTSL1 inh, PAD4 inh)
COc1cccc(CC(=O)O[C@@H]2CCC[C@@]3(C(=O)N(Cc4ccccc4)c4ccccc43)[C@H]2NC(=O)CCc2ccccc2)c1	none (no result: GSTO1 inh, Fh CTSL1 inh, PAD4 inh)
COC(=O)[C@]12C[C@H](CC(=O)NCc3cccs3)C(=O)N(Cc3ccco3)C1=C[C@H](C(C)C)O[C@@H]2C1CC1	none (no result: GSTO1 inh, Fh CTSL1 inh, PAD4 inh)
COCCN1Cc2cc(C(=O)OC)c3c(c2C1=O)c1cc(OC)ccc1n3C(=O)c1ccccc1	none (no result: GSTO1 inh, Fh CTSL1 inh, PAD4 inh)
COc1ccc(CCn2c(C)cc(C(=O)CSc3nc(N)cc(=O)[nH]3)c2C)cc1	PAD4 inh 30.5 | PAD4 confirm inactive
COc1cc(CNc2ccc(S(N)(=O)=O)cc2)ccc1OCc1ccccc1F	none (no result: GSTO1 inh, Fh CTSL1 inh, PAD4 inh)
O=C(NC1CC1)C(=O)c1c[nH]c2ccccc12	none
O=C1c2cccc3c(O)ccc(c23)C(=O)N1c1ccc(Cl)cc1	PAD4 inh 33.7, PRMT1 inh 173.7 | PAD4 confirm 31.1
O=c1c2ccccc2sn1-c1ccc(F)cc1	PAD4 inh 42, PRMT1 inh 84 (no result: GSTO1 inh, Fh CTSL1 inh) | PAD4 confirm 29
O=c1[nH]nc(-c2ccc(OCc3ccc(Cl)cc3Cl)cc2)o1	PAD4 inh 88.6 | PAD4 confirm inactive
COC(=O)c1cccc(-n2sc3ccccc3c2=O)c1	PAD4 inh 55, PRMT1 inh 98 (no result: GSTO1 inh, Fh CTSL1 inh) | PAD4 confirm 47
COCCn1cnc2c1c(=O)n(CC(=O)OCC#N)c(=O)n2Cc1ccccc1	none
CC(C)C(=O)Nc1c(-c2ccc(Cl)cc2)c(=O)c2ccccc2n1C	none
CCC(=O)Nc1ccccc1Sc1ncnc2scc(-c3ccccc3)c12	PAD4 inh 21 | PAD4 confirm inactive
CC(=O)Nc1ccc(N2C(=O)c3cccc4c(O)ccc(c34)C2=O)cc1	PAD4 inh 38.8, PRMT1 inh 108.6 | PAD4 confirm 36.5
COC(=O)[C@]12C[C@H](CC(=O)NCc3ccc(C)o3)C(=O)N(Cc3cccc4ccccc34)C1=C[C@H](C(C)(C)C)O[C@@H]2C	none (no result: GSTO1 inh, Fh CTSL1 inh, PAD4 inh)
O=C1CC(c2ccc(F)cc2)c2cc3c(cc2N1)CCC3 (stereo unspecified)	PAD4 inh 15.5 | PAD4 confirm inactive
COC(=O)C1CN(Cc2ccc(F)cc2)CCS(=O)(=O)N1Cc1cn(Cc2ccc(F)cc2)nn1 (stereo unspecified)	none (no result: GSTO1 inh, Fh CTSL1 inh, PAD4 inh)
C=CCN1C=C2C(=O)C(C)(OC(=O)C3CCCC3)C(=O)C(c3ccccc3)=C2C=C1CCCC(=O)OC (stereo unspecified)	none
O=C(O)c1[nH]c2ccccc2c1-c1ccccc1	PAD4 inh 104.5 | PAD4 confirm inactive
COc1ccc(N=C2NC(=O)S/C2=C\c2ccc(N(C)C)cc2)cc1	PAD4 inh 35.9 | PAD4 confirm 47.5
COC(=O)C1CN(Cc2cn(Cc3ccc(OC)cc3)nn2)CCS(=O)(=O)N1Cc1ccc(OC)cc1 (stereo unspecified)	none (no result: GSTO1 inh, Fh CTSL1 inh, PAD4 inh)
COCCn1cnc2c1c(=O)n(Cc1ccc(C#N)cc1)c(=O)n2Cc1ccccc1	PAD4 inh 19.6 | PAD4 confirm inactive
N#C/C(=C\c1cccnc1)C(=O)Nc1ccccc1	none
CCN(CC)S(=O)(=O)c1ccc(Cl)c(C(=O)Nc2cc(C)nn2-c2ccccc2C(F)(F)F)c1	PAD4 inh 18.2 (no result: TDP2 absorb, PRMT1 inh) | PAD4 confirm inactive
CC(C)(C)C(=O)OC12CCCN(C1)/C(=C/c1ccc(C#N)cc1)C2 (stereo unspecified)	none (no result: GSTO1 inh, Fh CTSL1 inh, PAD4 inh)
COc1ccc(-c2nc(C(=O)NCCCN3CCOCC3)cc3c2[nH]c2ccccc23)cc1OC	PAD4 inh 59.0 | PAD4 confirm 67.4
CCOC(=O)c1csc(NC(=O)C2CCCN(S(=O)(=O)c3ccccc3[N+](=O)[O-])C2)n1 (stereo unspecified)	none (no result: GSTO1 inh, Fh CTSL1 inh, PAD4 inh)
O=C([C@@H]1C[C@H]1c1ccccc1)N1CCC(Oc2cccnc2)CC1	none (no result: GSTO1 inh, Fh CTSL1 inh, PAD4 inh)
COc1ccc2ccccc2c1/C=N/Nc1cccc(C(=O)O)c1	PAD4 inh 21.1 | PAD4 confirm inactive
CC[n+]1c(/C=C/C=C/N(C(C)=O)c2ccccc2)sc2cc(OC)ccc21	none
c1ccc(C[n+]2csc3ccccc32)cc1	PAD4 inh 23.4, PRMT1 inh 84.1 | PAD4 confirm 33.9
COc1cccc(N2C(=O)CC(Nc3ccc(N4CCOCC4)cc3)C2=O)c1 (stereo unspecified)	PAD4 inh 31.1 (no result: TDP2 absorb, PRMT1 inh) | PAD4 confirm inactive
COc1cccc(N(C(=O)c2cnccn2)C(C(=O)NC2CCCCC2)c2ccc(Cl)cc2)c1 (stereo unspecified)	none
CC(=O)N1CCN(c2ccc(NCc3cccs3)cc2)CC1	PAD4 inh 16.6 | PAD4 confirm inactive
O=S(=O)(c1ccc(Cl)cc1)N1CCCCCC1	none
CCCCN1C[C@@H](COCc2ccccc2)Oc2cc(F)ccc2S1(=O)=O	none (no result: GSTO1 inh, Fh CTSL1 inh, PAD4 inh)
Fc1ccc(-c2cc(-c3nnc4sc(-c5cccs5)nn34)[nH]n2)cc1	none (no result: GSTO1 inh, Fh CTSL1 inh, PAD4 inh)
COc1ccc(-n2c(C)cc(C(=O)CN3C(=O)c4ccccc4C3=O)c2C)cc1	none
O=C(CSc1nnc(SCc2cccc3ccccc23)s1)Nc1ccc(Oc2ccccc2)cc1	none (no result: GSTO1 inh, Fh CTSL1 inh, PAD4 inh)
CCC(=O)N(Cc1cc(=O)[nH]c2ccccc12)c1cccc(C)c1	PAD4 inh 46 | PAD4 confirm 33
c1ccc(Nc2c(-c3ccco3)nc3ccccn23)cc1	none
